Experimental data taken from article PMC6226116 (Clinical and Translational Science, 2018).
Like-named read-outs stand apart in the source and are kept apart here.

What was measured:
[1] = with tacrolimus; cited from earlier work
[2] = assay type: in vivo, human
[3] = cited from earlier work
[4] = cited from earlier work; remark: listed apart in the source
[5] = co‐administration of cyclosporine; cited from earlier work
P‐gp = settings: LLC‐PK1‐P‐gp cell monolayers; cited from earlier work
[6] = Cyclosporine and tacrolimus trough concentrations before the third dose; assay type: in vivo, human; settings: tacrolimus 5 mg oral once daily, predose on day 3
Method in brief: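 Healthy adult male volunteers (n=12) took each test compound orally once daily for 3 days in separate treatment periods (100 mg as soft gelatin capsules; 5 mg). They fasted from 10 h before to 2 h after dosing and avoided CYP-affecting medications. Blood was drawn immediately before the day-3 dose, processed by a certified clinical laboratory, and plasma concentrations were measured by validated LC-MS/MS.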

[7] = both, human, plasma, oral, 100 mg
[8] = in the presence of cyclosporine vs apixaban alone
[9] = in the presence of tacrolimus vs apixaban alone
[10] = co‐administration with ketoconazole, humans

CC(C)c1c(C(=O)Nc2ccccc2)c(-c2ccccc2)c(-c2ccc(F)cc2)n1CC[C@@H](O)C[C@@H](O)CC(=O)O [atorvastatin]
impact on atorvastatin pharmacokinetics [1]: no impact

COc1ccc(-n2nc(C(N)=O)c3c2C(=O)N(c2ccc(N4CCCCC4=O)cc2)CC3)cc1 [Apixaban]
CL/F ([2]; apixaban 10 mg oral alone, arithmetic mean (SD) [minimum, maximum]): 5.8 L/h
T max ([2]; apixaban with tacrolimus 5 mg daily for 3 days, median [minimum, maximum]): 2.5 [1, 4] h
Vd/F [2, 7]: 45 L
half-life [2, 7]: 6.8 h
Tmax ([2]; both, human, plasma, po, 10 mg): 2.5 h
Vd/F ([2]; both, human, plasma, po, 10 mg): 89 L
half-life ([2]; both, human, plasma, po, 10 mg): 12.1 h
GMR for apixaban AUC(0–tlast) [2, 8]: 120%
GMR for apixaban AUC(0–∞) [2, 8]: 119%
GMR for apixaban C max [2, 8]: 143%
GMR for apixaban AUC(0–tlast) [2, 9]: 78%
GMR for apixaban AUC(0–∞) [2, 9]: 77%
GMR for apixaban C max [2, 9]: 87%
increase in apixaban exposure ([2]; with cyclosporine co-administration): 20%
decrease in apixaban exposure ([2]; with tacrolimus co-administration): 22%
increase in apixaban AUC ([3]; administration with diltiazem): 1.4 fold
increase in apixaban C max ([3]; administration with diltiazem): 1.3 fold
increase in apixaban AUC [3, 10]: twofold
increase in apixaban C max [3, 10]: 1.6 fold

COc1ccc2c(O[C@@H]3C[C@H]4C(=O)N[C@]5(C(=O)NS(=O)(=O)C6CC6)C[C@H]5/C=C\CCCCN(C)C(=O)[C@@H]4C3)cc(-c3nc(C(C)C)cs3)nc2c1C [simeprevir]
increase in AUC(0‐24) of simeprevir ([4]; with cyclosporine): 5.8 fold
increase in C max of simeprevir ([4]; with cyclosporine): 4.7 fold
increase in AUC(0‐24) of simeprevir ([4]; with tacrolimus): 85%
increase in Cmax of simeprevir ([4]; with tacrolimus): 79%

COc1cc2c(c(OC)c1OC)-c1ccc(OC)c(=O)cc1[C@@H](NC(C)=O)CC2 [colchicine]
increase in colchicine AUC(0–∞) [5]: 215%
increase in colchicine C max [5]: 224%

CC(=O)N1CCN(c2ccc(OCC3COC(Cn4ccnc4)(c4ccc(Cl)cc4Cl)O3)cc2)CC1 (stereo not shown) [ketoconazole]
inhibition of apixaban efflux (P‐gp): extensively inhibited

C=CC[C@@H]1/C=C(\C)C[C@H](C)C[C@H](OC)[C@H]2O[C@@](O)(C(=O)C(=O)N3CCCC[C@H]3C(=O)O[C@H](/C(C)=C/[C@@H]3CC[C@@H](O)[C@H](OC)C3)[C@H](C)[C@@H](O)CC1=O)[C@H](C)C[C@@H]2OC [tacrolimus]
trough concentration, mean (SD) [6]: 3.8 (2.3) ng/mL
